The test system of assay [1] is K562. Put plainly: Antiproliferative activity against human K562 cells after 5 days by MTT assay. The assay is classed as functional, cell-based. To be noted: K562, 120 h. In outline:
(§1)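 Cells at about 2000 cells/mL (set by doubling time) in RPMI with 10% v/v FCS; compound from DMSO stock, seven twofold serial dilutions plus drug-free control, triplicate wells, 37 °C 5% CO2 for 5 days. MTT (3 mg/mL in PBS) added for 3 h, formazan dissolved in DMSO, OD read at 540 and 690 nm; IC50 derived graphically as percentage of control growth.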
For orientation: Tetrazolium dyes change colour on reduction, which living cells bring about.

Assay [2] is described as follows: Inhibition of tubulin assembly by spectrophotometry. In outline:
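Tubulin (10–15 μM stock) in 0.1 M Mes, 1 mM EGTA, 0.5 mM MgCl2, pH 6.6, with GTP, compound in DMSO, assembled on cold at 0 °C then moved to 37 °C. Absorbance at 350 nm followed for 30 min against drug/GTP buffer blanks; change in optical density relative to untreated control gives IC50 for assembly inhibition.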

Assay [3] relates to K562. Put plainly: Cell cycle arrest in human K562 cells assessed as accumulation at G0/G1 phase at 10 uL after overnight incubation by propidium iodide staining-based flow cytometry. The assay is classed as functional. The essentials:
(§2)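 Fixed in cold 1:1 acetone:ethanol, washed in PBS, RNAse treated (37 °C, 15 min), stained with propidium iodide 50 µg/mL; DNA content read by flow cytometry, argon laser excitation 488 nm; percentage of cells per phase versus untreated control.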
For orientation: In flow cytometry, cells or beads pass a laser one at a time.

A further assay deals with L1210. Put plainly: Antiproliferative activity against mouse L1210 cells after 5 days by MTT assay. To be noted: L1210, 120 h. The assay is classed as functional, cell-based. The essentials:
as §1

For the next assay, the system named is A549. Put plainly: Antiproliferative activity against human A549 cells after 5 days by MTT assay. To be noted: A549, 120 h. The assay is classed as functional, cell-based. The essentials: as §1
The test system of assay [4] is K562. Put plainly: Cell cycle arrest in human K562 cells assessed as accumulation at G2/M phase at 10 uL after overnight incubation by propidium iodide staining-based flow cytometry. The assay is classed as functional. The essentials: as §2
In assay [5] the test system is K562. Nature of the assay: Cell cycle arrest in human K562 cells assessed as accumulation at S phase at 10 uL after overnight incubation by propidium iodide staining-based flow cytometry. The assay is classed as functional. The essentials: as §2
Another assay relates to A2780. Nature of the assay: Antiproliferative activity against human A2780 cells after 5 days by MTT assay. The conditions noted are these: A2780, 120 h. The assay is classed as functional, cell-based. The essentials:
as §1

In another assay the test system is P388. Put plainly: Antiproliferative activity against mouse P388 cells after 5 days by MTT assay. The assay is classed as functional, cell-based. The conditions noted are these: P388, 120 h. In outline: as §1
Assay [6] is described as follows: Inhibition of tubulin assembly by turbidimetry assay.
For assay [7], the system named is K562. Nature of the assay: Cytotoxicity against human K562 cells. The assay is classed as functional, cell-based. In outline:
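K562 cells in RPMI with 10% v/v FCS, at about 2000 cells/mL. Drug in DMSO was serially diluted twofold to give seven concentrations, plus a drug-free control. Cells were plated in triplicate and incubated 5 days at 37 °C, 5% CO2. MTT (3 mg/mL stock) was added for 3 h, formazan dissolved in DMSO, and OD read at 540 and 690 nm. IC50 was found graphically as percent of control growth.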

Assay [8] can be described thus: Displacement of [3H]colchicine from tubulin. A general note: Loss of bound radioactivity is the signal in a displacement assay; it reports binding, not function.

As usually defined, the IC50 is the midpoint of a concentration-inhibition curve. For the compound `COc1ccc(/C=C(/C(=O)c2cc(OC)c(OC)c(OC)c2)c2ccc(N(C)C)cc2)cc1`, the IC50 in the assay with K562 [1] was 150 nM.

Consider `COc1ccc(C=C(C(=O)c2cc(OC)c(OC)c(OC)c2)c2ccc(C)cc2)cc1O`, for which the IC50 with K562 [1] amounted to 32 nM; in assay [2], 2.6 µM.

Take `COc1ccc(/C=C(/C(=O)c2cc(OC)c(OC)c(OC)c2)c2ccccc2O)cc1O`: the Activity in the assay with K562 [3] is reported as 6.5%; in the assay on K562 [4], 75.4%; in the assay on K562 [5], 18.1%. Moreover, the IC50 amounted to 49 nM in the assay on K562 [1]; 36 nM with L1210; 50 nM in the assay with A549; 5.5 µM in [2]; 34 nM in the assay on A2780; 28 nM with P388.

Turning to `COc1ccc(C=C(C(=O)c2cc(OC)c(OC)c(OC)c2)c2ccc(C)cc2)cc1F`, the IC50 with K562 [1] came to 570 nM; in [2] it was 4.4 µM.

Turning to `COc1ccc(C=C(C(=O)c2cc(OC)c(OC)c(OC)c2)c2ccccc2)cc1[N+](=O)[O-]`, in the assay on K562 [1], the IC50 is > 10000 nM.

Regarding `COc1ccc(C=C(C(=O)c2cc(OC)c(OC)c(OC)c2)c2ccc(OC)cc2)cc1`, the midpoint of inhibition in the assay on K562 [1], the IC50, lay at 500 nM.

For the compound `COc1ccc(/C=C(/C(=O)c2cc(OC)c(OC)c(OC)c2)c2ccccc2O)cc1`, the IC50 was 370 nM in the assay with K562 [1] and > 10 µM in assay [2].

For `COc1ccc(C(=Cc2ccc(OC)c(O)c2)C(=O)c2cc(OC)c(OC)c(OC)c2)cc1`, the Activity turned out to be 10.8% in the assay with K562 [3], 54.6% with K562 [4] and 34.6% with K562 [5]. Besides, the IC50 in the assay with K562 [1] was 12 nM; in the assay on L1210 it was 160 nM; with A549 it was 680 nM; in assay [2] it was 2.1 µM; in the assay with A2780 it was 10 nM; in the assay with P388, 20 nM.

With `COc1ccc(C=C(C(=O)c2cc(OC)c(OC)c(OC)c2)c2ccccc2)cc1F`, inhibition in the assay on K562 [1] was half-maximal at 790 nM (IC50).

Regarding `COc1ccc(/C=C(/C(=O)c2cc(OC)c(OC)c(OC)c2)c2ccc(OC)cc2)cc1`, in the assay with K562 [1], half-maximal inhibition (IC50) was put at 40 nM.

For `COc1ccc(C(=Cc2ccc(OC)c(F)c2)C(=O)c2cc(OC)c(OC)c(OC)c2)cc1`, the IC50 in the assay with K562 [1] was 450 nM; in assay [2] it was 4.2 µM.

Take `COc1ccc(/C=C(/C(=O)c2cc(OC)c(OC)c(OC)c2)c2ccccc2O)cc1O[Si](C)(C)C(C)(C)C`: the IC50 is 380 nM in the assay with K562 [1] and > 10 µM in [2].

In the assay on K562 [1], `COc1ccc(C(=Cc2ccccc2)C(=O)c2cc(OC)c(OC)c(OC)c2)cc1` showed an IC50 of 4920 nM.

As to `COc1ccc(/C=C(\C)C(=O)c2cc(OC)c(OC)c(OC)c2)cc1O`, the Activity was determined as 10.7% with K562 [3], 56.4% in the assay on K562 [4] and 32.8% in the assay on K562 [5]. In addition, the IC50 in the assay on K562 [1] was found to be 4.4 nM; with L1210, 11 nM; in [6] it was 460 nM; in the assay with A549, 10 nM; in assay [2], 3.3 µM; in the assay on A2780, 1.8 nM. In the assay on P388, this compound displayed an IC50 of 26 nM.

As for `COc1ccc(/C=C(/C(=O)c2cc(OC)c(OC)c(OC)c2)c2ccccc2O)cc1F`, the Activity stood at 10.6% in the assay on K562 [3], 45.7% in the assay on K562 [4] and 43.6% with K562 [5]. Also, the IC50 came to 60 nM with K562 [1]; 60 nM in the assay on L1210; 140 nM in the assay on A549; 7.2 µM in [2]; 40 nM in the assay on A2780; 530 nM in the assay with P388.

In the assay on K562 [1], `COc1ccc(/C=C(/C(=O)c2cc(OC)c(OC)c(OC)c2)c2ccc(OC)cc2OC)cc1` displayed an IC50 of 90 nM.

`COc1ccc(/C=C(/C(=O)c2cc(OC)c(OC)c(OC)c2)c2ccccc2)cc1`: the midpoint of inhibition with K562 [1], the IC50, lay at 20 nM.

On to `COc1ccc(C=C(C(=O)c2cc(OC)c(OC)c(OC)c2)c2ccc(C)cc2)cc1`, for which the IC50 in the assay with K562 [1] is 760 nM.

In turn, `COc1cc(C(=O)C(=Cc2ccccc2)c2ccc(C)cc2)cc(OC)c1OC` displayed an IC50 in the assay on K562 [1] of 2970 nM.

As to `COc1ccc(C=C(C(=O)c2cc(OC)c(OC)c(OC)c2)c2ccc(C)cc2)cc1[N+](=O)[O-]`, in the assay with K562 [1], the IC50 stood at 2430 nM.

In [6], `COc1cc2c(c(OC)c1OC)-c1ccc(OC)c(=O)cc1[C@@H](NC(C)=O)CC2` [COLCHICINE] had an IC50 of 2600 nM. That is a single-digit micromolar value.

For the compound `COc1ccc(C(=Cc2ccc(OC)c([N+](=O)[O-])c2)C(=O)c2cc(OC)c(OC)c(OC)c2)cc1`, the IC50 in the assay with K562 [1] was 2660 nM.

On to `COc1cc(C(=O)C(=Cc2ccccc2)c2ccccc2)cc(OC)c1OC`, for which half-maximal inhibition with K562 [1] (IC50) required 6300 nM.

Take `COc1ccc(/C=C\c2cc(OC)c(OC)c(OC)c2)cc1O` [COMBRETASTATIN A4]: the IC50 in the assay with K562 [7] is 1.4 nM; in the assay on K562 [1], 3.2 nM; in the assay on L1210, 2.3 nM; with A549 it was 7.8 nM; in [2], 3.7 µM; with A2780 it was 1.9 nM. The compound further registered an IC50 with P388 of 3.1 nM. Besides, the Activity in the assay with K562 [3] amounted to 14%; with K562 [4], 62.7%; in the assay with K562 [5], 23.3%; in assay [8] it was 92%.
